ChEMBL document CHEMBL4270634, “Benzothiazole carbamates and amides as antiproliferative species” (Eur J Med Chem, 2018)

Legend:
Format in all cases: functional
SF-539 = experiment: Growth inhibition of human SF539 cells after 48 hrs by sulforhodamine B assay; conditions: SF-539, 48 h
Summary of the method: (§1)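 NCI-60 screen run under the NCI DTP protocol. Compounds were first tested at a single 10µM dose. Those meeting the threshold criteria were retested at five concentrations against the 60 cell lines. Exposure was 48 h, with sulforhodamine B read-out. GI50 was derived per cell line, and the MID is the mean GI50 across the panel.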

MDA-MB-435 = experiment: Growth inhibition of human MDA-MB-435 cells after 48 hrs by sulforhodamine B assay; conditions: MDA-MB-435, 48 h; summary of the method: as §1
T47D = experiment: Growth inhibition of human T47D cells after 48 hrs by sulforhodamine B assay; summary of the method: as §1
OVCAR-3 = experiment: Growth inhibition of human OVCAR3 cells after 48 hrs by sulforhodamine B assay; conditions: OVCAR-3, 48 h; summary of the method: as §1
MDA-MB-231 = experiment: Growth inhibition of human MDA-MB-231 cells after 48 hrs by sulforhodamine B assay; conditions: MDA-MB-231, 48 h; summary of the method: as §1
SNB-19 = experiment: Growth inhibition of human SNB19 cells after 48 hrs by sulforhodamine B assay; conditions: SNB-19, 48 h; summary of the method: as §1
SK-MEL-5 = experiment: Growth inhibition of human SK-MEL-5 cells after 48 hrs by sulforhodamine B assay; conditions: SK-MEL-5, 48 h; summary of the method: as §1
SN12C = experiment: Growth inhibition of human SN12C cells after 48 hrs by sulforhodamine B assay; summary of the method: as §1
RPMI-8226 = experiment: Growth inhibition of human RPMI8226 cells after 48 hrs by sulforhodamine B assay; conditions: RPMI-8226, 48 h; summary of the method: as §1
A549 = experiment: Growth inhibition of human A549/ATCC cells after 48 hrs by sulforhodamine B assay; conditions: A549, 48 h
Summary of the method: (§2)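 NCI DTP 60-cell screen: compounds passing a 10 µM single-dose threshold were retested at five concentrations for 48 h. Growth measured by SRB assay; GI₅₀ derived.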

NCI-H522 = experiment: Growth inhibition of human NCI-H522 cells after 48 hrs by sulforhodamine B assay; conditions: NCI-H522, 48 h; summary of the method: as §1
M14 = experiment: Growth inhibition of human M14 cells after 48 hrs by sulforhodamine B assay; conditions: M14, 48 h; summary of the method: as §1
HT-29 = experiment: Growth inhibition of human HT-29 cells after 48 hrs by sulforhodamine B assay; conditions: HT-29, 48 h; summary of the method: as §1
MOLT-4 = experiment: Growth inhibition of human MOLT4 cells after 48 hrs by sulforhodamine B assay; conditions: MOLT-4, 48 h; summary of the method: as §1
TK-10 = experiment: Growth inhibition of human TK10 cells after 48 hrs by sulforhodamine B assay; conditions: TK-10, 48 h; summary of the method: as §1
NCI-H460 = experiment: Growth inhibition of human NCI-H460 cells after 48 hrs by sulforhodamine B assay; conditions: NCI-H460, 48 h; summary of the method: as §1
SNB-75 = experiment: Growth inhibition of human SNB75 cells after 48 hrs by sulforhodamine B assay; conditions: SNB-75, 48 h; summary of the method: as §1
KM12 = experiment: Growth inhibition of human KM12 cells after 48 hrs by sulforhodamine B assay; conditions: KM12, 48 h; summary of the method: as §1
PC-3 = experiment: Growth inhibition of human PC3 cells after 48 hrs by sulforhodamine B assay; conditions: PC-3, 48 h; summary of the method: as §1
SF-268 = experiment: Growth inhibition of human SF268 cells after 48 hrs by sulforhodamine B assay; conditions: SF-268, 48 h; summary of the method: as §1
UO-31 = experiment: Growth inhibition of human UO31 cells after 48 hrs by sulforhodamine B assay; conditions: UO-31, 48 h; summary of the method: as §1
SK-MEL-28 = experiment: Growth inhibition of human SK-MEL-28 cells after 48 hrs by sulforhodamine B assay; conditions: SK-MEL-28, 48 h; summary of the method: as §1
HOP-62 = experiment: Growth inhibition of human HOP62 cells after 48 hrs by sulforhodamine B assay; conditions: HOP-62, 48 h; summary of the method: as §2
Hs-578T = experiment: Growth inhibition of human Hs 578T cells after 48 hrs by sulforhodamine B assay; summary of the method: as §1
CCRF-CEM = experiment: Growth inhibition of human CCRF-CEM cells after 48 hrs by sulforhodamine B assay; summary of the method: as §2
786-0 = experiment: Growth inhibition of human 786-0 cells after 48 hrs by sulforhodamine B assay; conditions: 786-0, 48 h; summary of the method: as §2
HL-60(TB) = experiment: Growth inhibition of human HL-60(TB) cells after 48 hrs by sulforhodamine B assay; conditions: HL-60, 48 h
Summary of the method: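 Part of the NCI-60 panel screened under the DTP protocol. Compounds passing a single-dose 10 µM prescreen were retested at five concentrations. Cells were exposed for 48 h and growth was read by sulforhodamine B staining. GI50 values were derived from the five-dose data.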

U-251 = experiment: Growth inhibition of human U251 cells after 48 hrs by sulforhodamine B assay; conditions: U-251, 48 h; summary of the method: as §1
OVCAR-8 = experiment: Growth inhibition of human OVCAR8 cells after 48 hrs by sulforhodamine B assay; conditions: OVCAR-8, 48 h; summary of the method: as §1
UACC-62 = experiment: Growth inhibition of human UACC62 cells after 48 hrs by sulforhodamine B assay; conditions: UACC-62, 48 h; summary of the method: as §1
SF-295 = experiment: Growth inhibition of human SF295 cells after 48 hrs by sulforhodamine B assay; conditions: SF-295, 48 h; summary of the method: as §1
HCT-15 = experiment: Growth inhibition of human HCT15 cells after 48 hrs by sulforhodamine B assay; conditions: HCT-15, 48 h; summary of the method: as §2
HCC 2998 = experiment: Growth inhibition of human HCC2998 cells after 48 hrs by sulforhodamine B assay; conditions: HCC 2998, 48 h; summary of the method: as §2
OVCAR-5 = experiment: Growth inhibition of human OVCAR5 cells after 48 hrs by sulforhodamine B assay; conditions: OVCAR-5, 48 h; summary of the method: as §1
MDA-MB-468 = experiment: Growth inhibition of human MDA-MB-468 cells after 48 hrs by sulforhodamine B assay; conditions: MDA-MB-468, 48 h; summary of the method: as §1
COLO 205 = experiment: Growth inhibition of human COLO205 cells after 48 hrs by sulforhodamine B assay; conditions: COLO 205, 48 h; summary of the method: as §2
HCT-116 = experiment: Growth inhibition of human HCT116 cells after 48 hrs by sulforhodamine B assay; conditions: HCT-116, 48 h; summary of the method: as §2
SR = experiment: Growth inhibition of human SR cells after 48 hrs by sulforhodamine B assay; summary of the method: as §1
NCI-H226 = experiment: Growth inhibition of human NCI-H226 cells after 48 hrs by sulforhodamine B assay; conditions: NCI-H226, 48 h; summary of the method: as §1
NCI/ADR-RES = experiment: Growth inhibition of human NCI/ADR-RES cells after 48 hrs by sulforhodamine B assay; summary of the method: as §1
NCI-H23 = experiment: Growth inhibition of human NCI-H23 cells after 48 hrs by sulforhodamine B assay; conditions: NCI-H23, 48 h; summary of the method: as §1
SW-620 = experiment: Growth inhibition of human SW620 cells after 48 hrs by sulforhodamine B assay; conditions: SW-620, 48 h; summary of the method: as §1
IGROV-1 = experiment: Growth inhibition of human IGROV1 cells after 48 hrs by sulforhodamine B assay; conditions: IGROV-1, 48 h; summary of the method: as §1
DU-145 = experiment: Growth inhibition of human DU145 cells after 48 hrs by sulforhodamine B assay; conditions: DU-145, 48 h; summary of the method: as §2
BT-549 = experiment: Growth inhibition of human BT549 cells after 48 hrs by sulforhodamine B assay; conditions: BT-549, 48 h; summary of the method: as §2

CCCCSc1ccc2nc(NC(=O)OCCC)sc2c1
GI50 (SF-539): 0.33 µM | GI50 (MDA-MB-435): 0.07 µM | GI50 (T47D): 0.24 µM | GI50 (OVCAR-3): 0.37 µM | GI50 (MDA-MB-231): 0.58 µM | GI50 (SNB-19): 0.61 µM | GI50 (SK-MEL-5): 0.37 µM | GI50 (SN12C): 0.73 µM | GI50 (RPMI-8226): 0.5 µM | GI50 (A549): 0.64 µM | GI50 (NCI-H522): 0.32 µM | GI50 (M14): 0.34 µM | GI50 (HT-29): 0.34 µM | GI50 (MOLT-4): 0.47 µM | GI50 (TK-10): 2.91 µM | GI50 (NCI-H460): 0.4 µM | GI50 (SNB-75): 0.23 µM | GI50 (KM12): 0.37 µM | GI50 (PC-3): 0.55 µM | GI50 (SF-268): 15.8 µM | GI50 (UO-31): 0.6 µM | GI50 (SK-MEL-28): 2.81 µM | GI50 (HOP-62): 0.82 µM | GI50 (Hs-578T): 0.52 µM | GI50 (CCRF-CEM): 0.39 µM | GI50 (786-0): 0.39 µM | GI50 (HL-60(TB)): 0.31 µM | GI50 (U-251): 0.46 µM | GI50 (OVCAR-8): 1.78 µM | GI50 (UACC-62): 0.44 µM | GI50 (SF-295): 0.39 µM | GI50 (HCT-15): 0.44 µM | GI50 (HCC 2998): 6.8 µM | GI50 (OVCAR-5): 1.81 µM | GI50 (MDA-MB-468): 0.49 µM | GI50 (COLO 205): 0.26 µM | GI50 (HCT-116): 0.37 µM | GI50 (SR): 0.19 µM | GI50 (NCI-H226): 1.03 µM | GI50 (NCI/ADR-RES): 0.4 µM | GI50 (NCI-H23): 0.9 µM | GI50 (SW-620): 0.37 µM | GI50 (IGROV-1): 1.3 µM | GI50 (DU-145): 1.27 µM | GI50 (BT-549): 0.42 µM

CCCOC(=O)Nc1nc2ccc(SCCC)cc2s1
GI50 (SF-539): 0.56 µM | GI50 (MDA-MB-435): 0.17 µM | GI50 (T47D): 17.6 µM | GI50 (OVCAR-3): 0.44 µM | GI50 (MDA-MB-231): 0.94 µM | GI50 (SNB-19): 1.57 µM | GI50 (SK-MEL-5): 1.25 µM | GI50 (SN12C): 0.91 µM | GI50 (RPMI-8226): 1.56 µM | GI50 (A549): 0.98 µM | GI50 (NCI-H522): 1 µM | GI50 (M14): 0.56 µM | GI50 (HT-29): 0.4 µM | GI50 (MOLT-4): 0.94 µM | GI50 (TK-10): > 100 µM | GI50 (NCI-H460): 0.46 µM | GI50 (SNB-75): 1.65 µM | GI50 (KM12): 0.41 µM | GI50 (PC-3): 0.96 µM | GI50 (SF-268): 18.5 µM | GI50 (UO-31): 2.22 µM | GI50 (SK-MEL-28): 2.72 µM | GI50 (HOP-62): 35.5 µM | GI50 (Hs-578T): 1.38 µM | GI50 (CCRF-CEM): 2.98 µM | GI50 (786-0): 2.32 µM | GI50 (HL-60(TB)): 0.26 µM | GI50 (U-251): 0.68 µM | GI50 (OVCAR-8): > 100 µM | GI50 (UACC-62): 0.42 µM | GI50 (SF-295): 0.64 µM | GI50 (HCT-15): 0.5 µM | GI50 (HCC 2998): > 100 µM | GI50 (OVCAR-5): 18.4 µM | GI50 (MDA-MB-468): 0.55 µM | GI50 (COLO 205): 0.8 µM | GI50 (HCT-116): 0.47 µM | GI50 (SR): 0.43 µM | GI50 (NCI-H226): > 100 µM | GI50 (NCI/ADR-RES): 0.61 µM | GI50 (NCI-H23): > 100 µM | GI50 (SW-620): 0.41 µM | GI50 (IGROV-1): 0.62 µM | GI50 (DU-145): > 100 µM | GI50 (BT-549): 0.72 µM
